# Measured values of several laboratories.
# Protocols differ between the studies behind these lines.
# Target: Citron Rho-interacting kinase (CIT, Homo sapiens, UniProt O14578)
SMILES,assay,conditions,quantity,result
CC(C)S(=O)(=O)c1ccc2nccc(Nc3ccc4sc(C5CCCC5)nc4c3)c2c1,"enzyme activity, inhibitor",1 µM,activity vs control,113%
CC#CC(=O)N1CCC[C@H]1c1nc(-c2ccc(C(=O)Nc3ccccn3)cc2)c2c(N)nccn12,"enzyme activity, inhibitor",1 µM,inhibition,1%
COc1ccc2oc(-c3ccc4nc(N)oc4c3)c/c(=N\c3ccccc3NC(=O)CCN)c2c1,binding,1 µM,remaining binding,92%
CCCCC(=O)Nc1ccc(-c2ccc3ncn(CCC)c(=O)c3c2)cn1,"binding, competition with immobilised ligand",0.5 µM,remaining binding,83%
Cc1ccc(NC(=O)c2ccnc(C(F)(F)F)c2)cc1-c1cc(OCCO)nc(N2CCOCC2)c1,"binding, competition with immobilised ligand",1 µM,remaining binding,96%
CO[C@@H]1[C@H](N(C)C(=O)c2ccccc2)C[C@H]2O[C@]1(C)n1c3ccccc3c3c4c(c5c6ccccc6n2c5c31)C(=O)NC4,"enzyme activity, inhibitor",1 µM,inhibition,0%
C1=C/COCc2cc(ccc2OCCN2CCCC2)Nc2nccc(n2)-c2cccc(c2)COC/1,cell-free assay,0.1 µM,remaining signal,72%
CN1CCN(C(=O)c2ccc(NC(=O)Nc3ccc(N(C)c4ccnc(Nc5ccc(CS(C)(=O)=O)cc5)n4)cc3)cc2)CC1,"binding, competition with immobilised ligand",1 µM,remaining binding,79%
